Assay outcomes: PubChem BioAssay, Broad Institute
PGC1a Ac signal – raises PGC1a acetylation signal in U2OS cells; activation, % at 15.6 µM; AID 651723; hit rate 0.21% among 350,000; U2OS PGC1a acetylation AlphaScreen, overnight;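 active = every replicate reaching activation of at least 50%, whatever the mean replicate activation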;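 note: hits raise the AlphaScreen acetylation signal above neutral controls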
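System: flag-PGC1a/GCN5 U2OS cells / Input: 7000 cells/well / Compound: single test concentration per compound / Incubation: overnight compound treatment, 37 °C / Technique: AlphaScreen on lysates with anti-acetyl-lysine antibody, acceptor and donor beads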
Numbers without * were called inactive. Many of the other results were omitted from the sample, so hits are more common in it than they were.

SMILES	PGC1a Ac signal
Cc1nc2ccccn2c1C(=O)/C=C/c1ccc(F)cc1	-41
Cc1c(C(=O)Nc2ccc3c(c2)OCCO3)sc2nc(-c3ccccc3)cn12	62*
COc1ccccc1CN=Cc1[nH]c2ccc(Br)c(Cl)c2c1O	52*
COc1cc(C(=O)O)ccc1Cl	-48
CC[C@H](C)C1OC(=O)[C@@H](C)[C@@H](CC)NC(=O)[C@H](C)N(C)C(=O)C(C)(C)C(=O)C(C)NC(=O)[C@H](Cc2ccc(OC)cc2)N(C)C(=O)[C@H](C(C)C)N(C)C(=O)CNC(=O)[C@H](CC(C)C)N(C)C(=O)CNC1=O (some centres not stated)	-74
COc1c(O)cc(O)c2c(=O)cc(-c3ccccc3)oc12	64*
COc1cccc(-n2nnnc2S(C)(=O)=O)c1	200*
CCCCN=C1NC(=O)C(CC(=O)Nc2ccc(Cl)cc2)S1 (configuration not stated)	171*
CCOc1ccc(-c2[nH]ncc2-c2ccc(OC)c(OC)c2)c(O)c1	68*
Cc1ccc(NC2=C/C(=N\S(=O)(=O)c3cccs3)c3ccccc3C2=O)c(C)c1	-93
Cc1cc(C)nc(NS(=O)(=O)c2ccc(NC(=O)Nc3ccccc3)cc2)n1	-97
CCSc1nnc(NC(=O)CSC2=NCCS2)s1	-94
Cc1ccc(NC(=O)c2ccc([N+](=O)[O-])o2)cc1C	90*
Cc1cc(C)n(CCc2nc3c4ccccc4n(CC#N)c(=O)n3n2)n1	-41
CCN(CC)S(=O)(=O)c1ccc(C(=O)Nc2cc(S(=O)(=O)N3CCOCC3)ccc2O)cc1	-46
C=CC(=O)N1C/C(=C/c2ccc(F)cc2)C(=O)/C(=C\c2ccc(F)cc2)C1	-83
C[C@H](CO)N1C[C@H](C)[C@@H](CN(C)Cc2ccc(C(F)(F)F)cc2)OCc2cnnn2CCCC1=O	-55
Cc1ccc(NC(=O)CN(C)S(=O)(=O)c2cccs2)c(Br)c1	59*
COc1ccc(CCN2C(=O)c3[nH]nc(-c4ccccc4O)c3C2c2ccccc2)cc1OC (configuration not stated)	53*
Cc1ccc(CNC(=O)c2ccc(CS(=O)(=O)c3ccccc3)o2)cc1	-44
Cc1ccc(S(=O)(=O)CCSC(=N)N)cc1	67*
C[C@@H]1CN([C@@H](C)CO)C(=O)CCCn2cc(nn2)CO[C@H]1CN(C)S(=O)(=O)c1ccccc1	-47
O=C(NCCN1CCOCC1)c1ccc(=O)oc1	52*
O=Nc1c(-c2c(O)[nH]c3cc(Br)ccc23)[nH]c2ccccc12	258*
O=C(Nc1ccc(C(F)(F)F)cc1)N1C[C@@H]2N[C@H](C1)C2c1ccc(/C=C/c2ccccc2)cc1 (some centres not stated)	-73
SMILES	PGC1a Ac signal
C[C@@H]1CCCCO[C@@H](CN(C)C(=O)c2ccncc2)[C@@H](C)CN([C@H](C)CO)C(=O)c2cc(NC(=O)CCCCCC(=O)Nc3ccccc3N)ccc2O1	-99
Cn1ncc2c(O/N=C(\N)c3ccc(C(F)(F)F)cc3)ncnc21	-44
O=C(N/N=C/c1ccc2c(c1)OCO2)c1cc(-c2ccc(F)cc2)nc2ccccc12	-49
COc1ccc(C(=O)NCCCSC)cc1OC1CCN(C(C)C)CC1	-44
O=C(O)c1ccc2c(c1)OCCCO2	-44
COc1cc(OC)c2c(-c3cccc(-c4cccc(C)c4)c3)cc(=O)oc2c1	60*
Cc1ccc(-c2ccc(/C=N/NC(=O)Cc3nnc(N)s3)o2)cc1Cl	-43
CCN(CC)C(=O)CSc1nnc(-c2cccnc2)n1Cc1ccccc1	-45
O=[N+]([O-])c1ccc(Oc2ccc(F)cc2)c2ccncc12	-43
COc1ccc(-c2cn[nH]c2-c2ccc(O)cc2O)cc1	-42
CN1CCN(C/C(=C2/N=C(c3ccccc3)OC2=O)N(C)C)CC1	-51
O=C(N/N=C/c1cccc([N+](=O)[O-])c1)C1COc2ccccc2O1 (configuration not stated)	188*
O=C(O)CSCC(=O)NCc1ccc(Cl)cc1Cl	-41
C[C@H]1CN([C@@H](C)CO)S(=O)(=O)c2ccc(Br)cc2O[C@@H]1CN(C)S(=O)(=O)c1ccccc1F	64*
Cc1cc(C)n(-c2ccc(Cl)c(C(=O)OCC(N)=O)n2)n1	-46
CC(C)(C)NCCC(O)c1cc(C(F)(F)F)nc2c(C(F)(F)F)cccc12 (configuration not stated)	70*
Cc1cc(S(=O)(=O)c2ccc([N+](=O)[O-])cn2)ccc1Br	135*
O=C(N/N=C/C(Br)=C/c1ccccc1)c1cccs1	166*
CC(=O)N1N=C(c2ccco2)CC1c1ccco1 (configuration not stated)	-49
CCOc1ccc(N(C(=O)Nc2ccccc2)C2=NCCC2)cc1	-44
CCOc1ccc2c(c1)C(C)=CC(C)(C)N2S(=O)(=O)c1ccc(NC(C)=O)cc1	106*
Clc1ccccc1CN(Cc1ccco1)Cc1nnnn1C1CCCC1	132*
COC(=O)c1c(C)oc(C)c1S(=O)(=O)Nc1ccccc1	-50
O=C(Nc1ccc(-c2cn3c(n2)SCC3)cc1)c1ccc2ccccc2n1	-40
Cc1ccc(-c2cnc3c(c2)C(=O)N([C@H](C)CO)C[C@H](C)[C@@H](CN(C)C)O3)cc1	-50
SMILES	PGC1a Ac signal
COc1cccc(-n2c(Cc3cc(=O)[nH]c(=O)[nH]3)nnc2SCc2cccc(C(F)(F)F)c2)c1	-42
O=C(CCC1CCCCC1)NCc1cccs1	-41
CCn1c(C(C)NC(=O)c2ccccc2C)n[nH]c1=S (configuration not stated)	-50
C[C@@H]1CN([C@@H](C)CO)C(=O)c2cccc(NC(=O)Nc3ccccc3)c2O[C@H]1CN(C)S(=O)(=O)c1cccs1	-54
COC(=O)c1nn(-c2ccccc2)ccc1=O	-44
Cc1cc(C=O)c(C)n1-c1ccc(NC2CCCC2)c([N+](=O)[O-])c1	-50
COc1cc(CN2C[C@@H]3N[C@H](C2)C3c2ccc(/C=C/c3ccccc3)cc2)cc(OC)c1 (some centres not stated)	89*
CCCc1nc2c(=O)n(C)c(=O)nc-2n(C)n1	-75
Cc1cccc(N2CCN(CC3CCCCC3)CC2)c1C	-47
Cc1cccc(CS(=O)(=O)c2nnc([C@H](Cc3ccccc3)NC(=O)OC(C)(C)C)o2)c1	-60
COc1ccc(-n2nc(C#N)c(Cl)cc2=O)cc1	-90
COc1cccc(N(C(=O)CCl)C(C(=O)NCCc2ccccc2)c2cccs2)c1 (configuration not stated)	-29
C[C@@H]1CN([C@H](C)CO)C(=O)CCCn2nncc2CO[C@H]1CN(C)C(=O)C1CC1	-51
CCC(=O)N1CCN(c2ccc(Cl)cc2NC(=O)c2ccc([N+](=O)[O-])o2)CC1	62*
Cc1cccc(N(CC(=O)NC(C)(C)C)C(=O)CNC(=O)c2cccs2)c1	-47
